# High-throughput results as filed in PubChem BioAssay.
# Diaph act CS = activates diaphorase or chemically reduces, flagging diaphorase assay artifacts | Diaphorase/resazurin coupled assay, resorufin fluorescence, 16 min; hits give high values; 1 = vehicle wells, 0 = NADH-free wells | 190,000 compounds, 0.005% hits | activation factor at 20 µM;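 active = diaphorase activity raised at least twofold by the compound at 20 µM; inactive = activation factor below 2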
#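 Material: purified diaphorase enzyme from Clostridium kluyveri; Also added: 0.114 mM NADH and 0.1 mM resazurin, final amounts; Doses: single compound dose of 20 µM, 1% DMSO final; Times: 16 min enzyme reaction, ambient temperature; Detection: resorufin fluorescence, excitation 544 nm, emission 590 nm; Measure: increased resorufin signal from activators or reducing compounds.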
# FLuc inhib CS = counter-screen for luciferase assay inhibitors: firefly luciferase inhibition; P08659; ATPLite firefly luciferase biochemical luminescence, 10 min; inhibition, % at 10 µM; 200,000 compounds, 1.5% hits; AID 1006;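 active = inhibition above about 50% when tested at 10 µM, limit read from the data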
# Target sequence (P08659 whole entry, looked up): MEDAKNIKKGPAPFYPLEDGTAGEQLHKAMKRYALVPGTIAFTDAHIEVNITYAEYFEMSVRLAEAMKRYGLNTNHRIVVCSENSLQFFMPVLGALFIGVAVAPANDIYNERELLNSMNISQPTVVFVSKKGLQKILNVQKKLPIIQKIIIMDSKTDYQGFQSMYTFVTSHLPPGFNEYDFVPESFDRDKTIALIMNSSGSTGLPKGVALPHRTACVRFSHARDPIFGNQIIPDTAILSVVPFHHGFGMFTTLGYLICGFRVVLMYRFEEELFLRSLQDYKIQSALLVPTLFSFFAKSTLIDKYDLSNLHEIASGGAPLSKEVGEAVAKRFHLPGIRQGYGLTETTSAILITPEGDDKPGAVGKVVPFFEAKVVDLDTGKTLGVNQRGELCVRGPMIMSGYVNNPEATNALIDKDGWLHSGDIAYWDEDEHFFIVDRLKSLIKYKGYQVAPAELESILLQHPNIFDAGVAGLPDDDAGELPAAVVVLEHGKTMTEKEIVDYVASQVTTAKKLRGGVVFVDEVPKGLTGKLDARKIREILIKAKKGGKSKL
# Diaphorase inh = inhibits diaphorase or chemically oxidizes, flagging diaphorase assay artifacts. diaphorase resazurin-to-resorufin fluorescence, NADH, 16 min; bacterial (C. kluyveri) enzyme, not human. 190,000 compounds, 0.69% hits. inhibition, % at 20 µM. AID 1217;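 active = primary screen inhibition at 20 µM above a set limit, cut at about 50% in these data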;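 note: plate controls were DMSO with full reaction for no effect and wells lacking NADH for full effect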
#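 Test system: diaphorase enzyme from Clostridium kluyveri; amount: diaphorase at 0.14 U/mL in enzyme working solution; detection: fluorescence of resorufin formed from resazurin, Ex 544/Em 590 nm; times: reaction incubation of 16 min at room temperature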
# G6PDH CS = inhibits Leuconostoc G6PDH, flagging false hits in G6PDH-based assays. Purified L. mesenteroides G6PDH, diaphorase/resazurin coupled fluorescence, 45 min. inhibition, % at 5 µM. 200,000 compounds, 0.12% hits; in the data active = inhibition above about 50%
# FLuc act counter = affects firefly luciferase, flagging false hits in luciferase stimulation screens; ATPlite luciferase biochemical, luminescence, 10 min; 0 = ATP-free wells, 1 = DMSO control; activation factor at 10 µM; 200,000 tested, under 10 active; AID 1027;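 active = luciferase activation factor, scaled between plate controls, of at least 2 with compound at 10 µM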
#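 Assay system: Luciferase/luciferin detection reagent, cell-free biochemical luciferase assay / Also added: ATP substrate / Schedule: 10 min at ambient temperature / Measured by: luminescence measurement of luciferase light output / Benchmarks: low control with PBS replacing ATP, high control enzyme plus ATP without compound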
# * hit, by the source's call; . = no result shown. Shown are actives, neighbours in structure and some others; about 2.3% of the full set was active somewhere.
SMILES,Diaph act CS,FLuc inhib CS,Diaphorase inh,G6PDH CS,FLuc act counter
COC(=O)CC(NS(=O)(=O)c1cccs1)c1ccccc1Cl (configuration not stated),1,2,0,36,1
CCCC(=O)Nc1cccc(-c2nc3ccccc3c(=O)o2)c1,0.8,54*,15,8,0.5
N#Cc1cccc2cnccc12,0.9,-8,8,-6,1.1
CNC1=C(N(C(C)=O)c2ccc(Br)cc2)C(=O)c2ccccc2C1=O,0.6,1,41,52*,1
S=C(Nc1ccc(N2CCOCC2)cc1)Nc1ccc2nc(-c3ccco3)c(-c3ccco3)nc2c1,0.4,10,64*,40,0.9
O=S(=O)(c1ccc(F)cc1)N1CCN(c2ccccn2)CC1,0.8,-6,15,3,1.1
CN(C)Cc1c(O)ccc2c3c(c(=O)oc12)CCCCC3,0.9,-4,8,3,1
COc1ccc(-c2nc(CSCC(=O)N3CCN(C(=O)c4ccco4)CC3)c(C)o2)cc1OC,0.8,-2,20,3,1
COCCNC(=S)N1CCC(NC(=O)c2ccco2)CC1,0.9,-3,11,0,1
Cc1cc(C(=O)CSc2n[nH]c(N)n2)c(C)n1-c1ccc2c(c1)OCO2,0.9,11,5,-16,0.9
Fc1ccc(NC(=S)Nc2ccccc2N2CCOCC2)cc1Cl,0.9,-8,10,6,1.1
CS(=O)(=O)Nc1cccc(C2=NN(C(=O)c3ccccc3Cl)C(c3ccccc3O)C2)c1 (configuration not stated),0.8,-5,22,5,1.1
COc1ccc(C)cc1NC(=O)C(NCC1CCCO1)c1ccccc1 (configuration not stated),1,-4,0,2,1
Fc1ccc(-c2cnn3c(-c4ccncc4)ccnc23)cc1,1,76*,1,-7,0.2
Cc1ccc(C(=O)O)cc1-c1ccc(/C=C2\SC(=O)N(CC(=O)Nc3ccccc3)C2=O)o1,0.4,-7,57*,9,1.1
O=c1[nH]c(CSc2nnc(NCCCN3CCOCC3)s2)nc2cc(Cl)ccc12,1,7,-3,2,0.9
CCOC(=O)c1sc(NC(=O)c2ccccc2)cc1C,1,69*,-2,-1,0.3
COc1cccc(C(=O)N2CCC(N3CC(C)OC(C)C3)CC2)c1 (configuration not stated),0.8,-2,22,10,1
CC(C)C(=O)Nc1ccc(-c2nc3ccccc3c(=O)o2)cc1,0.9,90*,14,18,0.1
CCOc1ccc2nc(NC(=O)CN3CCOCC3)sc2c1,1,61*,2,10,0.4
COc1ccc(NC(=O)c2ccc3c(c2)OCO3)cc1Cl,0.8,61*,16,4,0.4
C/C(=N/NC(=O)c1cccs1)c1c(C)[nH]n(-c2nc3ccccc3s2)c1=O,0.8,93*,17,1,0.1
Cc1ccc(N2CS(=O)(=O)/C(=C/N(C)C)C2=O)cc1,1,57*,3,9,0.4
CC1(c2cccs2)CC(c2cccs2)=C(C#N)C(=O)N1 (configuration not stated),0.9,-5,7,6,1
Cn1ncc(Cl)c1C(=O)Nc1nc2ccc(Cl)cc2s1,0.9,60*,12,5,0.4
SMILES,Diaph act CS,FLuc inhib CS,Diaphorase inh,G6PDH CS,FLuc act counter
Cc1ccc(/C=C/C(=O)c2nc3ccccc3[nH]2)cc1,0.9,94*,6,4,0.1
Cc1ccccc1C(=O)Nc1cccc(C(=O)N/N=C/c2cc(Cl)cc([N+](=O)[O-])c2O)c1,0.8,3,16,-20,1
CCOC(=O)c1ccc(NC(=O)Cn2c(-c3nonc3N)nc3ccccc32)cc1,0.8,-7,19,-1,1.1
Cc1cc2nc(-c3cccnc3SCC(=O)NC3CC3)[nH]c2cc1C,1,70*,3,0,0.3
CCOc1ccc(OCCSc2nc3ccccc3[nH]2)cc1,1,-2,-2,3,1
c1ccc2[nH]c(NN=C3CCCCCC3)nc2c1,1.2,82*,-23,6,0.2
Cc1cc(NC(=O)c2ccc(Cl)cc2)no1,0.8,59*,17,-3,0.4
O=C(Nc1ccc(-c2nnn(CC(=O)N3CCN(C(=O)c4ccco4)CC3)n2)cc1)c1ccccc1F,0.9,56*,9,-8,0.4
N#Cc1c(-c2ccco2)cc(-c2ccccn2)nc1N,0.7,-2,26,10,1
c1ccc(-n2nnc3c(N4CCOCC4)ncnc32)cc1,0.9,84*,6,4,0.2
COC(=O)c1ccc(C(=O)NC(=S)Nc2nc3c(s2)CCCC3)cc1,1,-4,1,-1,1
O=C(CCCCCn1c(=O)[nH]c2ccsc2c1=O)NCc1ccc2c(c1)OCO2,0.9,-12,6,8,1.1
Cc1cc(C)c(CSc2ncnc3nc[nH]c23)c(C)c1,.,-1,.,0,1
O=C(O)c1cccc(NC(=O)c2ccc(Cl)c(S(=O)(=O)N3CCCCCC3)c2)c1,0.9,65*,6,-5,0.3
CCC(=O)Nc1cccc(NC(=S)NC(=O)c2ccc(Cl)cc2Cl)c1,0.8,-1,15,-17,1
CCOc1ccc(C(=O)N/N=C/c2ccccc2[N+](=O)[O-])cc1,0.9,89*,13,-5,0.1
C/C(=N\Nc1nc2ccccc2[nH]1)c1ccc2c(c1)OCCO2,0.9,78*,13,-3,0.2
N#Cc1c(NC(=O)c2cccnc2)sc2c1CCC2,0.9,54*,14,-6,0.5
O=c1cc(C(Cl)(Cl)Cl)oc2c1ccc1ccccc12,0.9,-2,8,2,1
C[C@@H](C(=O)OCn1nnc2ccccc2c1=O)N1C(=O)C2CCCCC2C1=O (some centres not stated),0.9,-7,6,7,1.1
CCCCOc1cccc(C(=O)NC(=S)Nc2ccc(Cl)c(C(=O)O)c2)c1,0.4,-5,62*,1,1.1
Cc1cccc(NC(=S)NNC(=O)c2csc(C(C)C)c2)c1,0.9,54*,10,8,0.5
C=CCNC(=O)NC(=O)COC(=O)CNS(=O)(=O)c1ccc(F)c(F)c1F,1.1,1,-12,0,1
CCOc1ccc(NC(=O)C(c2ccccn2)N(C(=O)CCl)c2ccc(OC)cc2)cc1 (configuration not stated),0.4,4,56*,20,1
O=C(/C=C/c1ccco1)NCC1CCCO1 (configuration not stated),0.9,-3,9,1,1
CCc1ccc(NC(=O)Cn2c3[n+](c4c(F)c(F)ccc42)CCCCC3)cc1,1,1,-4,6,1
CC(C)(C)c1ccc(-c2nnc(NC(=O)c3ccccc3)s2)cc1,0.9,6,9,9,0.9
